The values that follow come from article PMC4942345 (Organic & biomolecular chemistry, 2016).

Where a SMILES comes first, the peptide text is derived from it. [ ]: non-standard residue; d: D form. The star is where a group is joined. Benzoyl(4-SO2NH2) = NS(=O)(=O)c1ccc(C(=O)*)cc1

The target of experiment [1] is T1, hCAII (Homo sapiens, UniProt P00918). Description: Esterase activity inhibition. The class given is biochemical. As to conditions: from IC50 values. Summed up:
(§1)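 Commercial human CA isozyme at 0.2 μM was run with the inhibitor-peptide conjugate as blocker. The substrate was 50 μM 4-nitrophenyl acetate in Tris buffer (9 mM Tris-HCl, 81 mM NaCl, 10% v/v acetonitrile, 1% v/v DMSO). Nitrophenol formation was followed by absorbance at 400 nm. Each run was done at least in triplicate.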

Experiment [2] concerns the target T2, hCAI (Homo sapiens, UniProt P00915). Description: Esterase activity inhibition. The class given is biochemical. Summed up: as §1
Experiment [3] has as its target T1, hCAII. Type of experiment: binding. As to conditions: fluorescence visualization of SDS gel, Fig. 3b and 3c. Summed up:
(§2)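 Excess biotinylated conjugate was loaded onto streptavidin agarose in PBS for 2 h, then washed 3-4 times with PBS and 0.05% PBST. The resin was incubated overnight at 4 °C with hCAII and hCAI, added separately or as a mixture, then washed. It was boiled 10 min at 99 °C in SDS loading buffer with reducing agent and run on SDS-PAGE.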

Experiment [4] concerns the target T2, hCAI. The class given is binding. Summed up: as §2
Experiment [5] deals with mixture of hCAIX, hCAXII, hCAVB and hCAII. The experiment in a line: Pull-down experiment with a mixture of CA isozymes, SDS-PAGE. Particulars: [CA] = 1.00 μM, Fig. 4. The class given is binding, human.

T2 sequence (P00915 whole entry): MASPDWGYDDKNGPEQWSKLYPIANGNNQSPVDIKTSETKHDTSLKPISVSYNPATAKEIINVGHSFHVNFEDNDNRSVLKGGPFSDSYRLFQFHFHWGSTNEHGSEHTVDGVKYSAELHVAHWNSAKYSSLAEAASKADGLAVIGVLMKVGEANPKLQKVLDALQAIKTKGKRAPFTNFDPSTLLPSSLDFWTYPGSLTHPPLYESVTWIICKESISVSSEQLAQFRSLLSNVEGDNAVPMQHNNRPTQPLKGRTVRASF

Regarding `CC(C)C[C@@H](NC(=O)[C@H](NC(=O)[C@@H](CC(=O)O)NC(=O)[C@H](NC(=O)[C@@H](CC(=O)O)NC(=O)c1ccc(S(N)(=O)=O)cc1)C(C)C)C(C)C)C(N)=O` [Compound 9, 4-CBS-dvdvl] ({Benzoyl(4-SO2NH2)}-[dD][dV][dD][dV][dL]-NH2), the “increase of inhibitory activity against hCAII compared to 4-ABS” value on hCAII [1] is listed as 2.6 fold. On hCAI [2] (from IC50 values, esterase activity), the “increase of inhibitory activity against hCAI compared to 4-ABS” value is on record as 30 fold. In addition, at hCAI [2] (hCAI versus hCAII and hCAIX), the “specificity in terms of enzymatic inhibitory activity (IC50)” value was “good specificity for hCAI”. For the same compound, the “pull-down with mixture of ZW700-hCAII and CY3-hCAI: binding to hCAII” value on hCAII [3] is “binds strongly”. The “pull-down, enzymes tested separately: capturing ability for hCAI” value on hCAI [4] ([hCA] = 0.57 μM, Fig. 3a, compared with 1, 2 and 7) was “greatest capturing ability for hCAI”. Also, the “pull-down with mixture of ZW700-hCAII and CY3-hCAI: binding to hCAI” value on hCAI [4] (fluorescence visualization of SDS gel, Fig. 3b and 3c) was “binds strongly”. Besides, the “pull-down with mixture of CA isozymes: isozyme captured” value in experiment [5] is “selective capturing of hCAII”.

In the case of `CC(C)C[C@@H](NC(=O)[C@@H](CC(=O)O)NC(=O)c1ccc(S(N)(=O)=O)cc1)C(=O)N[C@H](CC(=O)O)C(=O)N[C@H](CC(=O)O)C(=O)N[C@H](Cc1c[nH]c2ccccc12)C(N)=O` [Compound 7, 4-CBS-dlddw] ({Benzoyl(4-SO2NH2)}-[dD][dL][dD][dD][dW]-NH2), the “increase of inhibitory activity against hCAII compared to 4-ABS” value at hCAII [1] is given as “ca. 17 fold”. Also, the “pull-down with mixture of ZW700-hCAII and CY3-hCAI: binding to hCAII” value on hCAII [3] is “significantly increased binding selectively to hCAII”. Also, the “pull-down with mixture of CA isozymes: isozyme captured” value in experiment [5] is “selective capturing of hCAII”.
